For series [1], the system named is Mus musculus. The series is described as follows: Anticonvulsant activity in CF1 albino mouse assessed as protection against maximal electroshock-induced seizures at 30 mg/kg, ip after 4 hrs. The class given is functional, organism-based. Also on record: dose 30 mg/kg. In a few lines:
(§1)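 Adult male CF no. 1 albino mice (18-25 g). Test compound suspended in 0.5% methylcellulose and given intraperitoneally at 0.01 mL/g body weight. Maximal electroshock challenge at the stated time. Read-out is the number of animals protected over the number tested; neurotoxicity is scored in parallel.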
(The maximal electroshock test induces tonic seizures with an electrical stimulus.)

In series [2] the test system is Mus musculus. The series is described as follows: Anticonvulsant activity in CF1 albino mouse assessed as protection against maximal electroshock-induced seizures at 100 mg/kg, ip after 4 hrs. Format: functional, organism-based. On the set-up: dose 100 mg/kg. In a few lines: as §1
The subject of series [3] is Mus musculus. Kind of series: Anticonvulsant activity in CF1 albino mouse assessed as protection against scMet-induced seizures at 100 mg/kg, ip after 4 hrs. Format: functional, organism-based. On the set-up: dose 100 mg/kg. A digest of the protocol:
(§2)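 Adult male CF no. 1 albino mice (18-25 g) dosed intraperitoneally with compound suspended in 0.5% methylcellulose (0.01 mL/g). Convulsant challenge given subcutaneously as a 0.85% pentylenetetrazol solution in 0.9% saline. Read-out is animals protected over animals tested, with neurotoxicity scored in parallel.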

In series [4] the test system is Mus musculus. Kind of series: Anticonvulsant activity in CF1 albino mouse assessed as protection against scMet-induced seizures at 300 mg/kg, ip after 4 hrs. Format: functional, organism-based. On the set-up: dose 300 mg/kg. A digest of the protocol: as §2
The subject of series [5] is Mus musculus. Kind of series: Neurotoxicity in CF1 albino mouse at 30 mg/kg, ip after 0.5 hrs. To be noted: in vivo. Also on record: dose 30 mg/kg, route intraperitoneal. Format: toxicity, organism-based. A digest of the protocol: (§3)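 Male CF no. 1 albino mice (18-25 g) received a single ip dose as a suspension in 0.5% methylcellulose. The read-out was the number of animals showing neurotoxicity (minimal motor impairment) over the number tested.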

Series [6] has as its system Mus musculus. The series is described as follows: Neurotoxicity in CF1 albino mouse at 300 mg/kg, ip after 0.5 hrs. The class given is toxicity, organism-based. To be noted: in vivo. Also on record: dose 300 mg/kg, route intraperitoneal. A digest of the protocol: as §3
Series [7] concerns Rattus norvegicus. The series is described as follows: Anticonvulsant activity in albino Sprague-Dawley rat assessed as protection against maximal electroshock-induced seizures at 50 mg/kg, po after 1 hr. The class given is functional. In a few lines:
(§4)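 Adult male Sprague-Dawley albino rats (100-150 g) dosed orally with compound suspended in 0.5% methylcellulose (0.04 mL per 10 g). Maximal electroshock challenge at the stated time. Protection is scored in 25% steps as the fraction of animals protected, with neurotoxicity recorded in parallel.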

For series [8], the system named is Rattus norvegicus. The series is described as follows: Anticonvulsant activity in albino Sprague-Dawley rat assessed as protection against maximal electroshock-induced seizures at 50 mg/kg, po after 2 hrs. Format: functional. In a few lines:
as §4

The test system of series [9] is Rattus norvegicus. The series is described as follows: Anticonvulsant activity in albino Sprague-Dawley rat assessed as protection against scMet-induced seizures at 50 mg/kg, po after 15 mins. The class given is functional. A digest of the protocol:
(§5)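 Male Sprague-Dawley albino rats (100-150 g) were given the compound orally as a suspension in 0.5% methylcellulose. Seizures were induced by subcutaneous pentylenetetrazol, dissolved in 0.9% saline as a 2.82% solution. The read-out was animals protected over animals tested.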

In series [10] the test system is Rattus norvegicus. Kind of series: Anticonvulsant activity in albino Sprague-Dawley rat assessed as protection against scMet-induced seizures at 50 mg/kg, po after 2 hrs. The class given is functional. A digest of the protocol: as §5
For series [11], the system named is Mus musculus. The series is described as follows: Anticonvulsant activity in ip dosed CF1 albino mouse assessed as protection against maximal electroshock-induced seizures. The class given is functional. In a few lines: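 Male CF no. 1 albino mice (18-25 g) were dosed ip in 0.5% methylcellulose and tested by maximal electroshock. Doses were varied to give 3-4 points between 0% and 100% protection. ED50 with 95% confidence interval came from probit analysis.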

Series [12] is described as follows: Neurotoxicity in ip dosed CF1 albino mouse assessed as minimal motor impairment. Format: toxicity, organism-based. To be noted: CF1, mouse, in vivo. A digest of the protocol:
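Mice: male CF no. 1 albino (18-25 g), ip dosing in 0.5% methylcellulose. Minimal motor impairment was scored, with doses varied to give four points between no impairment and all animals impaired.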

Series [13] has as its system Mus musculus. Kind of series: Neurotoxicity in CF1 albino mouse assessed as minimal motor impairment at 60 mg/kg, ip. The settings on record: in vivo. On the set-up: dose 60 mg/kg, route intraperitoneal. The class given is toxicity, organism-based. A digest of the protocol: as §3
The species entered for series [14] is Mus musculus. Kind of series: Protective index, ratio of TD50 for CF1 albino mouse to ED50 for 32 mA current-induced CF1 albino mouse seizure model. The class given is functional. A digest of the protocol: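 Protective index is the mouse TD50 (minimal motor impairment) divided by the 6 Hz test ED50 at 32 or 44 mA. Male CF no. 1 mice were dosed ip in 0.5% methylcellulose, and values came from probit analysis.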

The subject of series [15] is Mus musculus. The series is described as follows: Anticonvulsant activity in ip dosed CF1 albino mouse assessed as protection against 44 mA-current-induced seizure by 6Hz psychomotor seizure test. The class given is functional. In a few lines:
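In the 6 Hz psychomotor seizure test, male CF no. 1 albino mice (18-25 g) received the compound ip in 0.5% methylcellulose. Stimulation was at 32 or 44 mA. Doses were varied to give 3-4 points between 0% and 100% protection, and ED50 with 95% confidence interval came from probit analysis.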

The subject of series [16] is Rattus norvegicus. Kind of series: Anticonvulsant activity in albino Sprague-Dawley rat assessed as protection against scMet-induced seizures at 2 mg/kg, po. The class given is functional, organism-based. On the set-up: dose 2 mg/kg. In a few lines:
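Oral dosing of male Sprague-Dawley rats (100-150 g) with compound in 0.5% methylcellulose. Convulsant challenge given subcutaneously as a 2.82% pentylenetetrazol solution in 0.9% saline. Groups of about 8 rats per dose. For quantitation, doses spanning 0% to 100% protection were fitted by probit analysis to give ED50 with 95% confidence interval.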

For series [17], the species on record is Rattus norvegicus. The series is described as follows: Anticonvulsant activity in hippocampal kindled Sprague-Dawley rat model. The class given is functional. To be noted: albino Sprague-Dawley, Hippocampus.
Series [18] has as its system Rattus norvegicus. The series is described as follows: Anticonvulsant activity in ip dosed albino Sprague-Dawley rat assessed as protection against pilocarpine-induced status epilepticus. Format: functional. In a few lines:
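Rat pilocarpine-induced status model: drug was given either at the first stage III seizure (time 0) or 30 min after status induction, […]. Seizure severity was scored on the Racine scale as protection or no protection. Time 0 used 12, 25, 50 and 100 mg/kg with 8 rats per dose. The 30 min arm used 50, 75 and 100 mg/kg with 7, 6 and 7 rats. ED50 was calculated.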

In series [19] the test system is Rattus norvegicus. The series is described as follows: Anticonvulsant activity in albino Sprague-Dawley rat assessed as protection against pilocarpine-induced status epilepticus dosed ip after 30 mins of pilocarpine induction. The class given is functional. To be noted: 0.5 h. A digest of the protocol: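 Rat pilocarpine status epilepticus model. Compound is given 30 min after pilocarpine status induction, or after the first stage III seizure. Seizure severity is rated on the Racine scale and scored as protection or no protection. Doses of 50, 75 and 100 mg/kg were used, with 7, 6 and 7 rats respectively. ED50 was derived by probit analysis.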

Series [20] has as its system Mus musculus. The series is described as follows: Teratogenic effect in SWV mouse assessed as number of implants at 671 mg/kg, ip administered on morning of day 8 of gestation. Format: toxicity, organism-based. On the set-up: dose 671 mg/kg, route intraperitoneal. The settings on record: in vivo. In a few lines: (§6)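 Inbred SWV mouse strain highly susceptible to VPA-induced neural tube defects. Each dam received a single ip injection on gestation day 8.5, dosed within 1.8-4.2 mmol/kg, against a control of 25% aqueous Cremophor EL. Groups were compared with the control, and with the matched VPA sodium-salt dose, by Fisher's exact test (p < 0.05).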

For series [21], the system named is Mus musculus. Kind of series: Teratogenic effect in SWV mouse assessed as number of implants at 502 mg/kg, ip administered on morning of day 8 of gestation. The class given is toxicity, organism-based. Also on record: dose 502 mg/kg, route intraperitoneal. The settings on record: in vivo. A digest of the protocol: as §6
The test system of series [22] is Mus musculus. Kind of series: Teratogenic effect in SWV mouse assessed as resorptions at 502 mg/kg, ip administered on morning of day 8 of gestation. Format: toxicity, organism-based. Also on record: dose 502 mg/kg, route intraperitoneal. The settings on record: in vivo. In a few lines:
as §6

The test system of series [23] is Mus musculus. The series is described as follows: Teratogenic effect in SWV mouse assessed as live fetuses at 671 mg/kg, ip administered on morning of day 8 of gestation. Format: toxicity, organism-based. Also on record: dose 671 mg/kg, route intraperitoneal. To be noted: in vivo. A digest of the protocol:
as §6

In series [24] the test system is Mus musculus. Kind of series: Teratogenic effect in SWV mouse assessed as number of dead fetuses at 336 mg/kg, ip administered on morning of day 8 of gestation. Format: toxicity, organism-based. On the set-up: dose 336 mg/kg, route intraperitoneal. To be noted: in vivo. A digest of the protocol:
as §6

Experimental findings from ChEMBL document CHEMBL1153988 (J Med Chem, 2009) are described below.

Active and inactive are the calls of the source. No cut-off for these calls is given here. Bounds are passed on as bounds.

In general, ED50 refers to the midpoint of the dose-response relation. A word on the TD50: it is the 50% point of the dose-response relation for the toxic effect studied. Turning to `CC1(C)C(C)(C)C1(F)C(N)=O`, the Activity entry with Mus musculus [1] is “Non-toxic”; with Mus musculus [2], “Non-toxic”; with Mus musculus [3], “Non-toxic”; in the series on Mus musculus [4] it was “Non-toxic”; with Mus musculus [5], “Non-toxic”; in the series with Mus musculus [6], “Toxic”. For the same compound, the Activity in the series on Rattus norvegicus [9] was 100%; with Rattus norvegicus [10], 75%; in the series with Mus musculus [13], “Non-toxic”; in the series on Mus musculus [20], 55; in the series on Mus musculus [21], 127; in the series on Mus musculus [22], 26.8%. For the same compound, the Activity in the series with Mus musculus [23] was 21.8%; in the series with Mus musculus [24] it was 0. Besides, the outcome in the series on Rattus norvegicus [7], with Rattus norvegicus [8] and in the series with Rattus norvegicus [16] was inactive. Besides, the ED50 in the series on Mus musculus [11] was more than 200 mg/kg; in the series on Mus musculus [15], 59 mg/kg; in the series filed under Rattus norvegicus [17] it was 30 mg/kg; in the series with Rattus norvegicus [18], 23 mg/kg; with Rattus norvegicus [19], 80 mg/kg. Further, the TD50 in [12] was 120 mg/kg. Besides, in the series filed under Mus musculus [14], the PI is recorded as 2.1.
